Reference: ChEMBL document CHEMBL4609977, “Synthesis of natural product-like polyprenylated phenols and quinones: Evaluation of their neuroprotective activities” (Bioorg Med Chem, 2020)

What was measured:
[1] = biological target: T1, Amine oxidase [flavin-containing] B (Homo sapiens, UniProt P27338); experiment: (§1) Inhibition of recombinant human MAO-B expressed in baculovirus infected BTI insect cells assessed as reduction in formation of 4-quinolinol at 25 uM using kynuramine as substrate preincubated with substrate for 10 mins followed by enzyme addition and measured after 20 mins by fluorescence based microplate reader assay relative to control
T1 sequence (P27338 whole entry): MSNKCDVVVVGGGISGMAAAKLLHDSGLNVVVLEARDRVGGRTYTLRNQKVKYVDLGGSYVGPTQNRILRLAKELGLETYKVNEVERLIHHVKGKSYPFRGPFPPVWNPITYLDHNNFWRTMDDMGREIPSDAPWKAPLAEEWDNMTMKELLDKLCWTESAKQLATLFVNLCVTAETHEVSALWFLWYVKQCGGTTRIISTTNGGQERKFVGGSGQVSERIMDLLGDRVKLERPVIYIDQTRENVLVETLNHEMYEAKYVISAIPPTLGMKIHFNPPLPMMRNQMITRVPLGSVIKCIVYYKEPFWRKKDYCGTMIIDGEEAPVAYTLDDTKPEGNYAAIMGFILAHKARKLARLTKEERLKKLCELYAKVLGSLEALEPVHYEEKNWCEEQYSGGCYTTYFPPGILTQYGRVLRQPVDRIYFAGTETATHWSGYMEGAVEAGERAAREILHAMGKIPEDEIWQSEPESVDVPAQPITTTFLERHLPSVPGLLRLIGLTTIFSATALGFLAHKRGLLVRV

[2] = biological target: T1, Amine oxidase [flavin-containing] B; experiment: Tight-binding competitive inhibition of recombinant human MAO-B expressed in baculovirus infected BTI insect cells at varying substrate concentration and IC50 of compound by tight-binding inhibition based assay
Method in brief: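 For recombinant human MAO-B with kynuramine as substrate (fluorescent 4-quinolinol read-out), IC50 values were determined at different substrate concentrations and then plotted against substrate concentration to assess tight-binding competitive inhibition.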

[3] = tested on: SH-SY5Y; experiment: Neuroprotective activity against H2O2-induced cytotoxicity in human SH-SY5Y cells assessed as increase in cell viability measured after 24 hrs by MTT assay; type: functional, cell-based
Method in brief: (§2)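 SH-SY5Y cells were seeded at 5.0 × 10⁴ cells/well and given 24 h attachment. Compound (DMSO final <0.5%) and H₂O₂ (final 500 μM) were added together in serum-free E-MEM/F12 and left 24 h at 37 °C, 5% CO₂. Viability was by MTT (5 mg/mL, 24 h, absorbance 595 nm). Luteolin was the positive control. Mean ± SD, n = 3; one-way ANOVA with Dunnett's test against H₂O₂ alone.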

[4] = biological target: T1, Amine oxidase [flavin-containing] B; experiment: Mixed inhibition of recombinant human MAO-B expressed in baculovirus infected BTI insect cells at 0.7 to 2.8 uM by Lineweaver-Burk plot analysis
[5] = tested on: SH-SY5Y; experiment: Neuroprotective activity against H2O2-induced cytotoxicity in human SH-SY5Y cells assessed as increase in cell viability at 10 uM measured after 24 hrs by MTT assay relative to H2O2-treated control; type: functional; method in brief: as §2
[6] = tested on: SH-SY5Y; experiment: Cytotoxicity against human SH-SY5Y cells assessed as effect on cell viability at 10 uM measured after 24 hrs by MTT assay; type: cell-based
Method in brief: (§3)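 SH-SY5Y cells (ECACC) were seeded at 5.0 × 10⁴ cells/well and grown 24 h in E-MEM/F12 with 0.3% FBS. Compound in DMSO (final <0.5%) was added in serum-free medium without H₂O₂ and incubated 24 h at 37 °C, 5% CO₂. Viability was read by MTT (5 mg/mL, 24 h, A595). Mean ± SD, n = 3.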

[7] = biological target: T1, Amine oxidase [flavin-containing] B; experiment: as §1, with “4-quinolinol” for “4-quinolinol at 25 uM”, “assay” for “assay relative to control”
[8] = biological target: T1, Amine oxidase [flavin-containing] B; experiment: Mixed inhibition of recombinant human MAO-B expressed in baculovirus infected BTI insect cells at 0.32 to 2.6 uM by Lineweaver-Burk plot analysis
[9] = Solubility of compound at >=25 uM; type: physicochemical
[10] = Cytotoxicity against human SH-SY5Y cells assessed as cell viability at 10 uM measured after 24 hrs by MTT assay relative to control; type: cell-based; settings: read-out: Activity; method in brief: as §3
[11] = Cytotoxicity against human SH-SY5Y cells assessed as cell viability at 5 uM measured after 24 hrs by MTT assay relative to control; type: cell-based; settings: read-out: Activity; method in brief: as §3

Structure (SMILES) | inhibition at 25 µM [1] [%] | IC50 ([7]; read-out: IC50) [µM] | other results
COc1cc(C)c(CC=C(C)C)c(OC)c1 | 5.4 |  | 
COc1c(C)c(CC=C(C)C)c(OC)c(OC)c1OC | 7.2 |  | 
CC(C)=CCC/C(C)=C/CC/C(C)=C/Cc1c(C)cc(O)c(O)c1O | 97.8 | 1.3 | inhibition (INH) [2]: Active; Activity [3]: Dose-dependent effect; Activity [5]: >20%; inhibition (INH) [8]: Active; Activity [6]: Non-Toxic
CC(C)=CCc1c(C)cc(O)c(O)c1O | 32.7 |  | 
CC(C)=CCC/C(C)=C/Cc1c(C)c(C=O)c(O)c(C/C=C(\C)CCC=C(C)C)c1O | 48.1 |  | solubility [9]: Insoluble; IC50 [7]: Nd(Insoluble)
COc1cc(C)c(C/C=C(\C)CC/C=C(\C)CCC=C(C)C)c(OC)c1 | 10.8 |  | 
CC(C)=CCC/C(C)=C/Cc1c(C)cc(O)cc1O | 30.7 |  | 
CC(C)=CCC/C(C)=C/CC/C(C)=C/Cc1c(O)cc(O)c(C(=O)O)c1C | 49.2 | 26.5 | 
CC(C)=CCC/C(C)=C/CC/C(C)=C/Cc1c(C)c(C=O)c(O)c(C/C=C(\C)CC/C=C(\C)CCC=C(C)C)c1O | 48.8 |  | solubility [9]: Insoluble; IC50 [7]: Nd(Insoluble)
CC(C)=CCC/C(C)=C/CC/C(C)=C/Cc1c(C)cc(O)cc1O | 96.4 | 9.2 | viability at 24 h, 10 µM [10]: 60%; viability at 24 h, 5 µM [11]: 63%
COc1c(C)c(C/C=C(\C)CC/C=C(\C)CCC=C(C)C)c(OC)c(OC)c1OC | 15.2 |  | 

Continued, in another order:

inhibition at 25 µM [1] [%] | IC50 ([7]; read-out: IC50) [µM] | Structure (SMILES) | other results
31.2 |  | CC(C)=CCC/C(C)=C/Cc1c(O)cc(O)c(C(=O)O)c1C | 
38 |  | COc1c(C)c(C/C=C(\C)CCC=C(C)C)c(OC)c(OC)c1OC | 
93.1 | 1.3 | CC(C)=CCC/C(C)=C/CC/C(C)=C/CC1=C(C)C(=O)C(O)=C(O)C1=O | inhibition (INH) [2]: Active; Activity [3]: Dose-dependent effect; inhibition (INH) [4]: Active; Activity [5]: >20%; Activity [6]: Non-Toxic
4.2 |  | CC(C)=CCc1c(C)cc(O)cc1O | 
84.7 | 5.5 | CC(C)=CCc1c(C)c(C=O)c(O)c(CC=C(C)C)c1O | 
38.3 |  | CC(C)=CCC1=C(C)C(=O)C(O)=C(O)C1=O | 
5.9 |  | COc1cc(C)c(C/C=C(\C)CCC=C(C)C)c(OC)c1OC | 
36.3 |  | CC(C)=CCc1c(O)cc(O)c(C=O)c1C | 
88.7 | 10.5 | CC(C)=CCC/C(C)=C/Cc1c(C)cc(O)c(O)c1O | 
34.9 |  | COc1cc(C)c(C/C=C(\C)CC/C=C(\C)CCC=C(C)C)c(OC)c1OC | 
16.3 |  | CC(C)=CCc1c(O)cc(O)c(C(=O)O)c1C | 
18.6 |  | COc1cc(C)c(CC=C(C)C)c(OC)c1OC | 
91.2 | 2.3 | CC(C)=CCC/C(C)=C/CC/C(C)=C/Cc1c(O)cc(O)c(C=O)c1C | Activity [3]: Dose-dependent effect; Activity [5]: >20%; Activity [6]: Non-Toxic
77.4 | 19.7 | CC(C)=CCC/C(C)=C/Cc1c(O)cc(O)c(C=O)c1C | 
92.2 | 1.4 | CC(C)=CCC/C(C)=C/CC1=C(C)C(=O)C(O)=C(O)C1=O | 
